tolC growth inh = E. coli tolC mutant growth inhibition; E. coli BW25113 tolC mutant growth, OD615; growth inhibition, % at 10 µM (by protocol); actives 2.2% (n = 65,000);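 active means growth inhibition at or above a cutoff equal to the mean over every tested compound plus 3 SD, cut at about 60% in these data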;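 further: growth measured after 20 h incubation at 37 °C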
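Material: E. coli BW25113 ΔtolC::kan, tolC deletion mutant strain. Measure: percent growth inhibition. Schedule: 37 °C, 20 h exposure. Doses: single-point testing at 10 µM. Signal: A615 absorbance measurement. Buffer or medium: kanamycin-containing LB broth (50 µg/mL).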
PLAP activator = human PLAP activation | P05187 | AID 696 | actives 1.2% (n = 96,000) | purified PLAP enzyme, luminescent substrate read-out; active compounds read high | activation fold at 20 µM; in the data active means activation fold above about 2
Target sequence (P05187 whole entry, looked up): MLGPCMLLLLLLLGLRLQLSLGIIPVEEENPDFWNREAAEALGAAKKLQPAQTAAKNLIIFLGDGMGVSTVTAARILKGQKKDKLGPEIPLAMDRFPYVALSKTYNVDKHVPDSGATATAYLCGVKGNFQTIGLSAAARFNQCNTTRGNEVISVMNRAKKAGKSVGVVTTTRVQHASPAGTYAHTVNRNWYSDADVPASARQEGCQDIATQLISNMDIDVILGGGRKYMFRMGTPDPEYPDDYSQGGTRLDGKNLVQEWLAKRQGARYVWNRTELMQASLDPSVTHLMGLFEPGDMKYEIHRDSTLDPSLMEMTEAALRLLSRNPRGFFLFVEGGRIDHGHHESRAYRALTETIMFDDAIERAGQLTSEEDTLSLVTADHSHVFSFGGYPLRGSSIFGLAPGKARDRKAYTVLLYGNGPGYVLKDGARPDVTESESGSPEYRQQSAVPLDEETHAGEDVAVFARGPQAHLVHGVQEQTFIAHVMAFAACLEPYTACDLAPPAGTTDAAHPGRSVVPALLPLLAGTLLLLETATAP
PostGolgi yeast = growth inhibition of a yeast mutant, post-Golgi transport screen. post-Golgi transport phenotypic cell assay. inhibition, % at 10 µM. actives 0.9% (n = 98,000). AID 739;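 further: yeast cells grown in 1536-well plates; yeast grown about 18 h at 30C before absorbance read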
HePTP inh = human HePTP phosphatase inhibition; P35236; recombinant HePTP phosphatase activity, OD absorbance; inhibition, % at 20 µM; actives 0.64% (n = 110,000); AID 521; in the data active means inhibition above about 50%;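 further: plate controls were vehicle for no effect and reference inhibitor for full effect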
PostGolgi ctrl = inhibits growth of the yeast control strain; efflux-deficient yeast background strain, growth absorbance A615, 16 h; inhibition, % at 10 µM; actives 5% (n = 98,000)
E coli WT exp = blocks growth of wild type E. coli BW25113 | actives 0.15% (n = 98,000) | OD600 absorbance | growth inhibition, % at 100 µM;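 active means growth inhibition above about 50% at one test dose, limit read from the data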;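 further: growth measured after 20 h incubation at 37 °C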
* = called active by the depositor; · = no result shown. In the library only some 5.5% were active in any assay of this set; here they are far more common. Unless noted, no stated cut-off is given here; in the data, active means inhibition above about 30%; inactive means the rest.

SMILES	tolC growth inh	PLAP activator	PostGolgi yeast	HePTP inh	PostGolgi ctrl	E coli WT exp
CCOC(=O)c1c(CN2CCOCC2)n(C)c2cc(Br)c(O)cc12	·	·	·	-2	·	·
COc1cc(OC)c(/C=C2/SC(NC(C)=O)=NC2=O)cc1Br	·	·	·	8	·	·
COc1ccc(OC)c(S(=O)(=O)N2CCN(c3c(C)cccc3C)CC2)c1	65*	1.4	-2	8	29	-8
O=S(=O)(Nc1ccc(Cc2ccncc2)cc1)c1ccc(Cl)c(Cl)c1	·	1.3	107*	·	96*	4
COc1ccc(-c2nc3cc(NC(=O)c4ccc([N+](=O)[O-])cc4)ccc3o2)cc1Cl	·	·	·	3	·	·
COc1ccccc1-c1cc(C(F)(F)F)nc(S(=O)(=O)CCCC(=O)N2CCCCC2C)n1 (stereo not given)	40	0.9	18	-6	62*	8
Cc1ccc(C(c2nnnn2CCc2ccccc2)N2CCSCC2)cc1 (stereo not given)	64*	1.2	·	8	24	-20
CCC(=Nc1ccccc1C)C1=C(O)CC(C)(C)CC1=O	·	·	·	2	·	·
O=C(O)c1ccccc1N/N=C\c1ccnc2ccccc12	·	1	-10	·	31*	-9
COc1ccc(-c2nc(C#N)c(N3CCCCCC3)o2)cc1	47	1.4	23	7	20	-5
O=C(COc1ccccc1)Nc1ccc(Cl)c(-c2nc3ccccc3s2)c1	·	·	·	5	·	·
Fc1ccc(-c2cc(C(F)(F)F)nc(NCC3CCCO3)n2)cc1 (stereo not given)	100*	1.1	-4	1	5	0
CN(c1ccccc1)c1ccc(/C=C2/C(=O)ON=C2c2ccc([N+](=O)[O-])cc2)cc1	·	·	·	-2	·	·
CC1(C)COC(COc2ccc(Cl)cc2)=N1	·	·	·	-18	·	·
COc1ccc2nc(Nc3nc(C)c(CCC(C)C)c(=O)[nH]3)nc(C)c2c1	22	2.3*	-1	12	31*	-4
CC(=O)c1ccc(NC(=O)/C=C/c2ccccc2)cc1	·	·	·	-26	·	·
COc1ccc(NC(=O)N2CCN(c3nc(-c4cccc(OC)c4)cs3)CC2)cc1	33	·	-17	11	41*	-18
CCOC(=O)c1ccc(N2NC(=O)/C(=C/c3cccc(OC)c3O)C2=O)cc1	·	·	·	55*	·	·
Cc1nn(-c2nc3ccccc3n2Cc2ccccc2)c2c1C(=O)CC(C)(C)C2	91*	1.5	-11	-3	26	-17
CCC(=O)N(CCC1(c2ccccc2)CCOC(C)(C)C1)c1ccc(OC)c(OC)c1 (stereo not given)	·	·	·	5	·	·
CCCc1ccc(Oc2cn[nH]c2-c2ccc(O)cc2O)cc1	100*	1.8	97*	1	99*	8
CC1(C)CC(=O)C2=C(C1)N(c1ccc(F)cc1)C(=O)CC2c1ccccc1 (stereo not given)	·	1.5	4	·	-1	2
O=C(/C=C/c1ccco1)Nc1cc(Cl)ccc1Cl	·	·	·	55*	·	·
CC(C)C(=O)NC(c1ccco1)c1ccc2cccnc2c1O (stereo not given)	6	1.8	2	-11	32*	25
COc1ccc(N(C)C(=O)CCS(=O)(=O)c2cccc3nonc23)c(OC)c1	12	0.9	-1	-11	34*	-12
SMILES	tolC growth inh	PLAP activator	PostGolgi yeast	HePTP inh	PostGolgi ctrl	E coli WT exp
CCOC(=O)c1cc(-c2ccccc2)sc1NC(=O)CSc1nnnn1C	11	1	-2	10	15	-12
O=C(/C=C/c1ccccc1)NC(=S)Nc1ccc(-c2nc3ncccc3o2)cc1	·	·	·	-15	·	·
c1ccc(-c2n[nH]nc2-c2ccccc2)cc1	36	1	23	·	30*	9
CCOC(=O)c1c(NC(=O)CC2Nc3ccccc3NC2=O)sc2c1CCCC2 (stereo not given)	·	·	·	-4	·	·
CN1CCC(O)N1C(=O)c1ccccc1O (stereo not given)	·	·	·	-2	·	·
COc1ccc(Cl)cc1C(=O)Nc1ccc(C)c(Cl)c1	·	·	·	4	·	·
Cn1c(-c2c(N)n(C3CCCC3)c3nc4ccccc4nc23)nc2ccccc21	41	1	24	-11	100*	-8
CC(C)c1ccc(NC(=O)C(=O)NCCO)cc1	·	·	·	-10	·	·
Cc1csc(N(CCC(N)=O)CCC(N)=O)n1	·	·	·	0	·	·
O=c1cc(N2CCCCC2)c(-c2ccccc2)nn1Cc1c(Cl)cccc1Cl	·	1.3	-4	·	46*	-14
COc1cc(C(=O)Nc2cc(-c3ccccc3)[nH]n2)cc(OC)c1OC	30	2.3*	·	2	·	·
CCc1ccc2oc(-c3cc(N)ccc3O)nc2c1	13	1.2	22	1	53*	-5
O=C(COc1ccc2ccccc2c1)N1CCN(c2ccc([N+](=O)[O-])cc2)CC1	·	·	·	7	·	·
CCN(CC)c1nc(-c2cccc(OC)c2O)nc2ccccc12	-1	0.9	-3	8	32*	-3
Cc1nnc(-c2cccc(Br)c2)c2cn(-c3cccc(Br)c3)nc12	·	1	7	·	19	-7
CSCCC(NC(=O)OC(C)(C)C)C(=O)NC(C(=O)NC(CC(C)C)C(N)=O)C(C)C (stereo not given)	·	1.4	26	·	10	2
O=C(COc1cccc(C(F)(F)F)c1)Nc1ccc(S(=O)(=O)N2CCCC2)cc1	64*	1.4	-10	9	8	-7
O=C(CSc1ncn[nH]1)c1ccc(Br)cc1	·	·	·	5	·	·
Cc1cccc(NC(=S)NNC(=O)c2cccc(C)c2)c1	·	·	·	-5	·	·
Cc1ccc2nc(N3CCN(Cc4nnnn4Cc4ccccc4)CC3)c(C#N)cc2c1	12	1.7	-5	6	20	-39
CCCCc1nc(NCCNC(=O)c2ccco2)c(C#N)c2c1CSC(C)(C)C2	3	1.9	18	4	100*	5
CCCCn1c(SCC(=O)N2CCC(C)CC2)nc2ccsc2c1=O	·	1.4	7	·	27	-8
CCC(=O)NC(Nc1cc(C)on1)(C(F)(F)F)C(F)(F)F	·	·	·	-2	·	·
O=C(Nc1cccc(O)c1)c1ccc2c(c1)C(=O)N(c1ccccn1)C2=O	·	·	·	4	·	·
Cc1ccc(NC(=S)NNC(=O)c2ccccc2OC(F)F)cc1	·	1.8	-1	·	11	15
SMILES	tolC growth inh	PLAP activator	PostGolgi yeast	HePTP inh	PostGolgi ctrl	E coli WT exp
O=C1/C(=C/c2ccc(Br)c([N+](=O)[O-])c2)SC(=S)N1Cc1ccccc1	·	·	·	-8	·	·
CCOc1ccc(N(CC(=O)Nc2ccc(OC)cc2)S(=O)(=O)c2ccc(SC)cc2)cc1	·	·	·	4	·	·
Cc1c(NC(=S)Nc2ccc(Cl)cc2)c(=O)n(-c2ccccc2)n1C	·	·	·	5	·	·
O=C(O)c1cccc2c1NC(c1cccc3ccccc13)C1CC=CC21 (stereo not given)	·	·	·	102*	·	·
COc1ccc(Cl)cc1C(=O)N(Cc1nc(-c2cccc(C)c2)no1)C(C)C	56	1.4	-12	3	37*	-14
c1ccc(-c2nnc(N3CCN(c4ccccn4)CC3)c3ccccc23)cc1	28	0.8	8	9	69*	0
CCc1nc(SCC(=O)c2ccc3c(c2)OCCO3)c2ccccc2n1	·	1.2	-4	·	32*	-13
